Calls of active or inactive are those of the source.
Legend:
JeKo-1 = assay: Antiproliferative activity against human JeKo1 cells assessed as reduction in cell viability at 10 uM incubated for 48 hrs by cell titer-glo assay; assay type: functional, cell-based
Procedure, shortened: (§1)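 Cells plated and treated 24 h later with 10 µM compound for 48 h; viable cells quantified by CellTiter-Glo ATP luminescence. Expressed as percentage of viable cells relative to untreated; mean ± SD of three independent experiments, each in triplicate.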

U-87 MG [1] = assay: Antiproliferative activity against human U87MG cells assessed as reduction in cell viability at 10 uM incubated for 48 hrs by cell titer-glo assay; assay type: functional, cell-based; conditions: U-87MG ATCC; procedure, shortened: as §1
LN-229 [2] = assay: Induction of cell morphological changes in human LN229 cells assessed as cell rounding at 10 uM incubated for 24 to 48 hrs by phase contrast microscopy; assay type: functional, cell-based
Procedure, shortened: (§2)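 LN229 and PC3 cells exposed to 10 µM compound for the indicated time-points, then imaged live by phase-contrast microscopy for morphology.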

PC-3 [3] = assay: Induction of cell morphological changes in human PC3 cells assessed as cell rounding at 10 uM incubated for 24 to 48 hrs by phase contrast microscopy; assay type: functional, cell-based; procedure, shortened: as §2
Granta-519 = assay: Antiproliferative activity against human GRANTA-519 cells assessed as reduction in cell viability incubated for 48 hrs by cell titer-glo assay; assay type: functional, cell-based; conditions: Granta-519, 48 h
Procedure, shortened: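 Dose-response: cells plated, treated 24 h later for 48 h, then ATP measured by CellTiter-Glo luminescence. IC50 given as mean ± SD from three independent experiments, each in triplicate. Fibroblasts came from individuals. Cells were kept in RPMI or DMEM with 10% heat-inactivated FBS and penicillin/streptomycin at 37 °C, 5% CO2.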

U-87 MG [4] = assay: Cell cycle arrest in human U87MG cells assessed as increase in cell accumulation at G0/G1 phase at 10 uM incubated for 24 hrs by propidium iodide staining based flow cytometry analysis; assay type: functional; conditions: U-87MG ATCC
U-87 MG [5] = assay: Cell cycle arrest in human U87MG cells assessed as decrease in cell accumulation at G2 phase at 10 uM incubated for 24 hrs by propidium iodide staining based flow cytometry analysis; assay type: functional; conditions: U-87MG ATCC
LN-229 [6] = assay: Cell cycle arrest in human LN229 cells assessed as cell accumulation at S phase at 10 uM incubated for 24 hrs by propidium iodide staining based flow cytometry analysis relative to control; assay type: functional
PC-3 [7] = assay: Cell cycle arrest in human PC3 cells assessed as cell accumulation at G1 phase at 10 uM incubated for 24 hrs by propidium iodide staining based flow cytometry analysis relative to control; assay type: functional
PC-3 [8] = assay: Cell cycle arrest in human PC3 cells assessed as cell accumulation at S phase at 10 uM incubated for 24 hrs by propidium iodide staining based flow cytometry analysis relative to control; assay type: functional
PC-3 [9] = assay: Cell cycle arrest in human PC3 cells assessed as cell accumulation at G2/M phase at 10 uM incubated for 24 hrs by propidium iodide staining based flow cytometry analysis relative to control; assay type: functional
PC-3 [10] = assay: Cell cycle arrest in human PC3 cells assessed as cell accumulation at G1 phase at 10 uM incubated for 48 hrs by propidium iodide staining based flow cytometry analysis relative to control; assay type: functional
LN-229 [11] = assay: Induction of cellular senescence in human LN229 cells assessed as increase in beta-gal-positive cells at 10 uM incubated for 24 hrs by X-Gal staining based microscopic assay relative to control; assay type: functional
PC-3 [12] = assay: Induction of cellular senescence in human PC3 cells assessed as increase in beta-gal-positive cells at 10 uM incubated for 24 hrs by X-Gal staining based microscopic assay relative to control; assay type: functional
Procedure, shortened: (§3)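 LN229 and PC3 cells, 12×10^4 per well in 6-well plates, treated with 10 µM compound for 24 h. Senescence-associated β-gal staining: fixed in 2% formaldehyde/0.2% glutaraldehyde for 10 min at RT, stained with 1 mg/mL X-gal at 37 °C for 24 h without CO2. Blue cells counted in at least 10 fields at 10x and given as percent of total; four independent experiments. Morphology viewed by phase contrast at ×100.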

LN-229 [13] = assay: Induction of cellular senescence in human LN229 cells assessed as wider cells at 10 uM incubated for 24 hrs by phase contrast microscopy; assay type: functional, cell-based; procedure, shortened: as §3
LN-229 [14] = assay: Induction of cellular senescence in human LN229 cells assessed as larger volume of cell at 10 uM incubated for 24 hrs by phase contrast microscopy; assay type: functional, cell-based; procedure, shortened: as §3
PC-3 [15] = assay: Induction of cellular senescence in human PC3 cells assessed as larger volume of cell at 10 uM incubated for 24 hrs by phase contrast microscopy; assay type: functional, cell-based; procedure, shortened: as §3
PC-3 [16] = assay: Induction of cellular senescence in human PC3 cells assessed as increase in nuclear size at 10 uM incubated for 24 hrs by phase contrast microscopy; assay type: functional, cell-based; procedure, shortened: as §3
MCF7 = assay: Induction of apoptosis in human MCF7 cells assessed as increase in caspase-3/7 activation at 10 uM incubated for 48 hrs by luminometric caspase-glo 3/7 assay; assay type: functional, cell-based
Procedure, shortened: (§4)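 Cells in RPMI or DMEM with 10% heat-inactivated FBS and penicillin/streptomycin, 37 °C, 5% CO2, treated with 10 µM compound for 48 h. Caspase-3 and caspase-7 activity read by luminescent Caspase-Glo 3/7 assay, reported as fold induction over untreated cells; mean ± SD of three independent experiments, each in triplicate.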

Homo sapiens [17] = organism: Homo sapiens; assay: Induction of apoptosis in human SP53 cells assessed as increase in caspase-3/7 activation at 10 uM incubated for 48 hrs by luminometric caspase-glo 3/7 assay; assay type: functional, cell-based; procedure, shortened: as §4
Jurkat = assay: Induction of apoptosis in human Jurkat cells assessed as increase in caspase-3/7 activation at 10 uM incubated for 48 hrs by luminometric caspase-glo 3/7 assay; assay type: functional, cell-based; procedure, shortened: as §4
Homo sapiens [18] = organism: Homo sapiens; assay: Induction of apoptosis in human UPN2 cells assessed as increase in caspase-3/7 activation at 10 uM incubated for 48 hrs by luminometric caspase-glo 3/7 assay; assay type: functional, cell-based; procedure, shortened: as §4
U-87 MG [19] = assay: Induction of apoptosis in human U87MG cells assessed as increase in caspase-3/7 activation at 10 uM incubated for 48 hrs by luminometric caspase-glo 3/7 assay; assay type: functional, cell-based; conditions: U-87MG ATCC; procedure, shortened: as §4
LN-229 [20] = assay: Induction of apoptosis in human LN229 cells assessed as increase in caspase-3/7 activation at 10 uM incubated for 48 hrs by luminometric caspase-glo 3/7 assay; assay type: functional, cell-based; procedure, shortened: as §4
LN-229 [21] = assay: Induction of mitochondrial membrane potential loss in human LN229 cells at 10 uM measured upto 48 hrs by JC-1 staining based flow cytometry analysis; assay type: functional, cell-based
Procedure, shortened: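 LN229 cells seeded at 5×10^5 cells/mL and adhered overnight, then given medium with 10 µM compound for the indicated time-points. Readout is mean FL3 (aggregate, 590 nm)/FL1 (monomer, 530 nm) fluorescence ratio; mean ± SD of three determinations.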

LN-229 [22] = assay: Inhibition of colony formation in human LN229 cells at 10 uM incubated for 4 hrs by crystal violet staining based colony counting method; assay type: functional, cell-based
Procedure, shortened: (§5)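 LN229 and PC3 cells treated for 4 h with compound (10 µM) or with etoposide (30 µM positive control), washed, trypsinized and replated at 3000 cells per 60-mm plate. Colonies grown 7–10 days, fixed and stained with 0.5% crystal violet in 70% ethanol, and counted. Reported as percent of control; four independent experiments, each in duplicate.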

PC-3 [23] = assay: Inhibition of colony formation in human PC3 cells at 10 uM incubated for 4 hrs by crystal violet staining based colony counting method; assay type: functional, cell-based; procedure, shortened: as §5

CN(CCNCc1ccccn1)CCNCc1ccccn1
2.09 µM: IC50 (Granta-519)
inactive: inhibition (LN-229 [22]) | inhibition (PC-3 [23])
19.7%: Activity (PC-3 [9])
15.6%: Activity (LN-229 [6])
71.1%: Activity (PC-3 [7])
active: Activity (JeKo-1) | Activity (U-87 MG [1]) | Activity (LN-229 [2]) | Activity (PC-3 [3]) | Activity (U-87 MG [4]) | Activity (U-87 MG [5]) | Activity (LN-229 [11]) | Activity (PC-3 [12]) | Activity (LN-229 [13]) | Activity (LN-229 [14]) | Activity (PC-3 [15]) | Activity (PC-3 [16]) | Activity (MCF7) | Activity (Homo sapiens [17]) | Activity (Jurkat) | Activity (Homo sapiens [18]) | Activity (U-87 MG [19]) | Activity (LN-229 [20]) | Activity (LN-229 [21])
9.2%: Activity (PC-3 [8])
57.2%: Activity (PC-3 [10])

c1ccc(CNCCN(CCNCc2ccccn2)Cc2ccc3ccccc3c2)nc1
8.9%: Activity (PC-3 [8])
active: Activity (JeKo-1) | Activity (U-87 MG [1]) | Activity (LN-229 [2]) | Activity (PC-3 [3]) | Activity (U-87 MG [4]) | Activity (U-87 MG [5]) | Activity (LN-229 [13]) | Activity (LN-229 [14]) | Activity (PC-3 [15]) | Activity (PC-3 [16]) | Activity (MCF7) | Activity (Homo sapiens [17]) | Activity (Jurkat) | Activity (Homo sapiens [18]) | Activity (U-87 MG [19]) | Activity (LN-229 [20]) | Activity (LN-229 [21])
inactive: inhibition (LN-229 [22]) | inhibition (PC-3 [23])
4.34 µM: IC50 (Granta-519)
73.7%: Activity (PC-3 [7])
73.4%: Activity (PC-3 [10])
14.8%: Activity (LN-229 [6])
17.2%: Activity (PC-3 [9])
90%: Activity (LN-229 [11])
50%: Activity (PC-3 [12])

Source: ChEMBL document CHEMBL4376884, “Toward a Rational Design of Polyamine-Based Zinc-Chelating Agents for Cancer Therapies” (J Med Chem, 2020)
